From ChEMBL document CHEMBL4699415, “Synthesis and anti-HBV activity of carbocyclic nucleoside hybrids with salient features of entecavir and aristeromycin” (RSC Med Chem, 2020) come the findings set out here.

As a reminder, the IC50 is the concentration that inhibits the measured activity by half. Usually CC50 stands for the concentration giving 50% cytotoxicity.

A value given as a limit tells only on which side of the number the result lay.

One series concerns Hepatitis B virus. The experiment in a line: Antiviral activity against Hepatitis B virus infected in human HepG2.2.15.7 assessed as reduction in HBV DNA level incubated for 9 days media replaced every 3 days once with test compound by RT-PCR analysis. The class given is functional, organism-based. Put shortly: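 HepG2.2.15.7 cells, 1 × 10^4 per well, settled 24 h before exposure to a range of concentrations; drug-containing medium renewed every three days. At day nine, supernatant HBV DNA quantified by real-time PCR. IC50 is the concentration giving 50% inhibition of supernatant HBV DNA.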

Series [1] is described as follows: Cytotoxicity against human HepG2.2.15.7 cells assessed as reduction in cell viability. The class given is cell-based. Put shortly: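 HepG2.2.15.7 cells, 1 × 10^4 per well, seeded 24 h, then kept nine days with graded concentrations, medium with drug renewed every three days. Viability read by tetrazolium dye method. CC50 is the concentration reducing viable cells by 50%.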

Regarding `C=C1[C@@H](n2ccc3c(N)ncnc32)[C@H](O)[C@H](O)[C@@]1(C)CO`, the IC50 with Hepatitis B virus is > 100 µM. The CC50 in series [1] is > 100 µM.
Consider `C=Cc1cn([C@@H]2C(=C)[C@](C)(CO)[C@@H](O)[C@H]2O)c2ncnc(N)c12`, for which the half-inhibitory concentration (IC50) in the series with Hepatitis B virus was > 100 µM. Further, in series [1], the CC50 is > 100 µM.
For `C=C1[C@@H](n2cc(Br)c3c(N)ncnc32)[C@H](O)[C@H](O)[C@@]1(C)CO`, the IC50 in the series with Hepatitis B virus was 8.3 µM. For the same compound, the CC50 in series [1] was > 100 µM.
The corresponding values for `C=C1[C@@H](n2cc(F)c3c(N)ncnc32)[C@H](O)[C@H](O)[C@@]1(C)CO` are > 100 µM and > 100 µM.
Take `C#Cc1cn([C@@H]2C(=C)[C@](C)(CO)[C@@H](O)[C@H]2O)c2ncnc(N)c12`: the IC50 in the series with Hepatitis B virus came to 6.3 µM. Further, the CC50 in series [1] was > 100 µM.
The corresponding values for `C=C1[C@@H](n2cc(Cl)c3c(N)ncnc32)[C@H](O)[C@H](O)[C@@]1(C)CO` are 22.9 µM and > 100 µM.
For the compound `C=C1[C@@H](n2cc(I)c3c(N)ncnc32)[C@H](O)[C@H](O)[C@@]1(C)CO`, the IC50 with Hepatitis B virus turned out to be 3.4 µM. The CC50 in series [1] is 87.5 µM.
Regarding `Nc1ncnc2c1ncn2[C@@H]1C[C@H](CO)[C@@H](O)[C@H]1O` [ARISTEROMYCIN], the IC50 with Hepatitis B virus is > 3 µM. For the same compound, the CC50 in series [1] is > 3 µM.
With `C=C1[C@H](CO)[C@@H](O)C[C@@H]1n1cnc2c(=O)[nH]c(N)nc21` [ENTECAVIR], the IC50 with Hepatitis B virus amounted to 0.00018 µM. In addition, the 50% cytotoxic concentration (CC50) in series [1] is > 0.1 µM.
